Screening data deposited in PubChem BioAssay by several laboratories.
The list is not random: actives were taken first. Their share in the collection is about 2.1%.
TNAP act mid DEA: human TNAP enzyme activators, primary screen, biochemical, luminescent, intermediate phosphate acceptor level. 64,000 tested, under 10 active. AID 813, 2007. purified TNAP, CDP-star luminescence, 100 mM DEA, 30 min; active compounds read high; scale: 0 levamisole-inhibited, 1 vehicle-only enzyme. activation factor at 20 µM;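 active = activation factor of at least 2 at 20 µM, relative to controls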
E coli RNAP: E. coli RNAP inhibitors, biochemical | E. coli RNA polymerase, fluorescence transcription assay | AID 559, 2006 | inhibition, %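 (tested at 10 µM)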 | 62,000 compounds, 0.2% hits; in the data active = inhibition above about 20%
RORa activator: activators of orphan receptor RORA, primary screen, cell-based, luminescence. Nuclear receptor ROR-alpha (Homo sapiens), P35398. CHO-K1 Gal4-RORA LBD luciferase reporter; percent increase over mock-subtracted basal signal. activation, % at 10 µM. 65,000 compounds, 1.5% hits. AID 560, 2006;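 active = activation above the mean of all tested compounds plus 3 SD, cut at about 49% in these data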
SF1 activator: activators of human SF-1, primary screen, cell-based, CHO-K1, Gal4-SF-1 LBD, luciferase luminescence; CHO-K1 Gal4-SF-1 LBD luciferase reporter; % increase over DMSO SF-1-specific signal; activation, % at 10 µM; 65,000 compounds, 1.9% hits; AID 522, 2006;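 active = activation above the mean activation of all tested compounds plus 3 SD, cut at about 50% in these data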
Target sequence (Q13285 whole entry, looked up, the tested form may be a part): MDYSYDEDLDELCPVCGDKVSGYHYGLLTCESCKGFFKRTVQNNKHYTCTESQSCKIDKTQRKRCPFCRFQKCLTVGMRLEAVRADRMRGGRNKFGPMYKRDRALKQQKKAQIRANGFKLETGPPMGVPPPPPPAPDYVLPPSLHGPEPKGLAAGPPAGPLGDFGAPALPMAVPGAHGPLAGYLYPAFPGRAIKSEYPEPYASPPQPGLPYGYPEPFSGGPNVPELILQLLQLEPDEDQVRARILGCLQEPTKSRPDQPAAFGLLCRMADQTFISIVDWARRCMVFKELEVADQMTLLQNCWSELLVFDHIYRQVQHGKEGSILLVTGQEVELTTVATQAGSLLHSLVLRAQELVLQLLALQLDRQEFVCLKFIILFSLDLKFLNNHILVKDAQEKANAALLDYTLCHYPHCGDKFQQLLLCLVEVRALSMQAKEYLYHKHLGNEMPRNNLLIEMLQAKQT
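Material: CHO-K1 cells with Gal4–hSF-1 LBD chimera plus Gal4-driven luciferase / Input: 4,000 CHO-K1 cells per well / Incubation: compound exposure 20 h at 37 °C / Signal: luminescence read 15 min after SteadyLite luciferase reagent, after room-temperature equilibration / Read-out: percent activation versus DMSO / Benchmarks: DMSO negative control and −SF1 background wells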
MT1-MMP txn act: MT1-MMP promoter reporter activation – cell-based, luciferase luminescence, primary screen; 86,000 compounds, 0.16% hits; activation factor at 10 µM; HT1080 MT1-MMP promoter luciferase reporter, overnight; active compounds read high; AID 750, 2007;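 active = activation factor of at least 2 for MT1-MMP transcription at 10 µM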
Numbers stand for hits; ! = not confirmed by another sample.

What do the screens show for `CCOc1ccc(-n2cc(C(=O)N3CCCCCC3)c3cc(OC)c(OC)cc3c2=O)cc1`?
TNAP act mid DEA: inactive; E coli RNAP: inactive; RORa activator: inactive; SF1 activator: inactive; MT1-MMP txn act: inactive

How did CCOC(=O)C1=C(C)NC(=O)NC1/C(C)=C/c1ccccc1 (stereo unspecified) do in these assays?
TNAP act mid DEA: inactive; E coli RNAP: inactive; RORa activator: inactive; SF1 activator: inactive; MT1-MMP txn act: inactive

Results for COc1ccc2c(c1)CCc1c(C(=O)NCc3cccnc3)noc1-2 ?
TNAP act mid DEA: inactive; E coli RNAP: inactive; RORa activator: inactive; SF1 activator: inactive; MT1-MMP txn act: inactive

What do the screens show for `Cc1cnc(-c2nnc(N(C)C(=O)c3cnccn3)s2)cn1`?
TNAP act mid DEA: inactive; E coli RNAP: inactive; RORa activator: inactive; SF1 activator: inactive; MT1-MMP txn act: inactive

Results for CCCCCc1cc(O)c2c(C)cc(=O)oc2c1 ?
TNAP act mid DEA: inactive; E coli RNAP: inactive; RORa activator: inactive; SF1 activator: inactive; MT1-MMP txn act: inactive

How did O=C(Cn1cnc2ccccc2c1=O)c1ccc2c(c1)OCCO2 do in these assays?
TNAP act mid DEA: inactive; E coli RNAP: inactive; RORa activator: inactive; SF1 activator: 75.1; MT1-MMP txn act: inactive

Results for Cc1ccc(OCC(=O)N2CCCCC2)c(Br)c1 ?
TNAP act mid DEA: inactive; E coli RNAP: inactive; RORa activator: 53.8; SF1 activator: 56.8; MT1-MMP txn act: inactive

What do the screens show for `Cc1cccc(-n2ncc3c(NCc4cccnc4)ncnc32)c1`?
TNAP act mid DEA: inactive; E coli RNAP: inactive; RORa activator: 72.6; SF1 activator: 55.9; MT1-MMP txn act: inactive

What do the screens show for `CCN(CC)C(=O)CCCOc1ccc(Cl)cc1Cl`?
TNAP act mid DEA: inactive; E coli RNAP: inactive; RORa activator: 54; SF1 activator: inactive; MT1-MMP txn act: inactive

Results for COc1ccc(-c2cc3nc4c(c(=O)n3[nH]2)CCC4)cc1 ?
TNAP act mid DEA: inactive; E coli RNAP: inactive; RORa activator: 54; SF1 activator: 63; MT1-MMP txn act: inactive

Results for c1ccc(-n2ncc3c(NCc4ccco4)ncnc32)cc1 ?
TNAP act mid DEA: inactive; E coli RNAP: inactive; RORa activator: 90; SF1 activator: 77; MT1-MMP txn act: inactive

Results for Cc1ccc(NC2=CC(=O)CC(c3ccco3)C2)c(N)c1 (stereo unspecified) ?
TNAP act mid DEA: inactive; E coli RNAP: inactive; RORa activator: 50.3; SF1 activator: 57.8; MT1-MMP txn act: inactive

Results for COc1ccc(S(=O)(=O)NC2CCCCC2)c(C)c1C ?
TNAP act mid DEA: inactive; E coli RNAP: inactive; RORa activator: inactive; SF1 activator: inactive; MT1-MMP txn act: inactive

What do the screens show for `Cc1cc(-c2ccccc2)nc(N2CCC(C(=O)NCc3ccccc3Cl)CC2)n1`?
MT1-MMP txn act: inactive

Results for COC(=O)c1ccc(C23CC2(C(NP(=O)(c2ccccc2)c2ccccc2)c2ccccc2)C3)cc1 (stereo unspecified) ?
MT1-MMP txn act: inactive

Results for CCOc1ccc(-c2nc(-c3ccccc3)no2)cc1OCC ?
TNAP act mid DEA: inactive; E coli RNAP: inactive; RORa activator: 49.4; SF1 activator: 84.1; MT1-MMP txn act: inactive

Results for O=C(Nc1ccc2c(c1)OCCO2)c1ccc(Br)o1 ?
TNAP act mid DEA: inactive; E coli RNAP: inactive; RORa activator: inactive; SF1 activator: 59; MT1-MMP txn act: inactive

How did COc1cccc(-c2noc(-c3cccnc3)n2)c1 do in these assays?
TNAP act mid DEA: inactive; E coli RNAP: inactive; RORa activator: 86; SF1 activator: inactive; MT1-MMP txn act: inactive

How did O=C(Nc1cccc(-c2nnc(-c3ccccc3)o2)c1)c1ccc(Br)o1 do in these assays?
TNAP act mid DEA: inactive; E coli RNAP: inactive; RORa activator: inactive; SF1 activator: 67; MT1-MMP txn act: inactive

Results for CC1=CN2C(=NC(=O)CC2(C)C(=O)N(CC(=O)NC2CCCC2)c2ccccc2C)C=C1 (stereo unspecified) ?
MT1-MMP txn act: inactive

What do the screens show for `Cc1nn(-c2ccccn2)c2c1-c1nc(N3CCOCC3)ncc1CC2`?
MT1-MMP txn act: inactive

What do the screens show for `O=C(COC(=O)Cc1ccsc1)NC1CCCCCC1`?
TNAP act mid DEA: inactive; E coli RNAP: inactive; RORa activator: inactive; SF1 activator: inactive; MT1-MMP txn act: inactive

What do the screens show for `Cn1c(SCC(=O)c2ccc(F)cc2)nnc1-c1cnccn1`?
TNAP act mid DEA: inactive; E coli RNAP: inactive; RORa activator: inactive; SF1 activator: inactive; MT1-MMP txn act: 2.8

Results for COc1ccc(-c2nnc3c4ccccc4c(C)nn23)cc1 ?
MT1-MMP txn act: 2

How did COc1ccc(Nc2cc(C)nc3ccccc23)cc1 do in these assays?
TNAP act mid DEA: inactive; E coli RNAP: inactive; RORa activator: inactive; SF1 activator: inactive; MT1-MMP txn act: inactive

How did O=C(O)c1ccccc1C(=O)Nc1ccccc1 do in these assays?
TNAP act mid DEA: inactive; E coli RNAP: inactive; RORa activator: inactive; SF1 activator: inactive; MT1-MMP txn act: inactive

Results for COC(=O)C1C(=O)c2c([nH]c(C(=O)OC3CCCCCC3)c2C)CC1C (stereo unspecified) ?
TNAP act mid DEA: inactive; E coli RNAP: inactive; RORa activator: 74; SF1 activator: inactive; MT1-MMP txn act: inactive

What do the screens show for `Cc1ccccc1OCc1nc2c3cnn(C)c3ncn2n1`?
TNAP act mid DEA: inactive; E coli RNAP: inactive; RORa activator: 50; SF1 activator: inactive; MT1-MMP txn act: inactive

Results for Cc1nn2c(-c3ccncc3)nnc2c2ccccc12 ?
TNAP act mid DEA: inactive; E coli RNAP: inactive; RORa activator: inactive; SF1 activator: inactive; MT1-MMP txn act: inactive

How did CCN(CC)CCNC(=O)c1ccc2c(=O)n(CCc3ccccc3)c(=O)[nH]c2c1 do in these assays?
TNAP act mid DEA: inactive; E coli RNAP: inactive; RORa activator: inactive; SF1 activator: inactive; MT1-MMP txn act: inactive

What do the screens show for `C=CCNc1ncnc2c1cnn2-c1cccc(C)c1`?
TNAP act mid DEA: inactive; E coli RNAP: inactive; RORa activator: 55; SF1 activator: inactive; MT1-MMP txn act: inactive

Results for O=C(CC(Nc1ccccc1)C(=O)O)c1ccccc1 (stereo unspecified) ?
TNAP act mid DEA: inactive; E coli RNAP: inactive; RORa activator: 58.6; SF1 activator: inactive; MT1-MMP txn act: inactive

How did O=C(O)CCCC(=O)N(Cc1ccccc1)Cc1ccccc1 do in these assays?
TNAP act mid DEA: inactive; E coli RNAP: inactive; RORa activator: inactive; SF1 activator: inactive; MT1-MMP txn act: inactive

What do the screens show for `O=c1c2ccccc2nnn1CSc1nnc2ccccn12`?
TNAP act mid DEA: inactive; E coli RNAP: inactive; RORa activator: inactive; SF1 activator: 77.6; MT1-MMP txn act: inactive

What do the screens show for `CC1=NC(=O)C(N=Nc2cccc3ccccc23)N1c1ccccc1` (stereo unspecified)?
MT1-MMP txn act: inactive
